In the EternaBench riboswitch data:

Tested on: MS2 coat protein
Assay: apparent Kd, MS2 coat protein; higher = weaker binding; RNA-MaP array; tryptophan 2.4 mM where present
Outline: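 Designs were transcribed by stalled E. coli RNA polymerase on Illumina sequencing-chip clusters. They were titrated with SNAP-549-labelled MS2 coat protein from 0.7 or 1.5 nM, doubling to 3 µM, without and then with constant ligand. Buffer: 100 mM Tris-HCl pH 7.5, 80 mM KCl, 4 mM MgCl2, BSA, DTT, yeast tRNA, Tween-20. Green signal was normalised to red-channel RNA signal and control-cluster median Fmax. Apparent Kd is the median of filtered per-cluster binding-curve fits.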

[1] = designed as: OFF switch for tryptophan, no ligand
[2] = ligand present: tryptophan, designed as: OFF switch for tryptophan
[3] = designed as: ON switch for tryptophan, no ligand
[4] = ligand present: tryptophan, designed as: ON switch for tryptophan

| Sequence | apparent Kd [1] | apparent Kd [2] | apparent Kd [3] | apparent Kd [4] |
| --- | --- | --- | --- | --- |
| ACUUCGCAUAGGAAAACUAUGUGAAGAAAUCGAGGACCGGUACGGCCGCCACUCGUCCUCAACAUGAGGAUCACCCAUGUAAUAA | 20.1 nM | 37.8 nM |  |  |
| UGUCAGCGAAAGUUGACAUGUUGAACCGGUCGAGGACCGGUACGGCCGCCACUCGAUCUCUCGUACAUGAGGAUCACCCAUGUCG |  |  | 11.5 nM | 10.7 nM |
| GGUAUGUAUUCGGAAACGAAUGCAUACCAACGAGGACCGGUACGGCCGCCACUCGGGCCGUGAUCACAUGAGGAUCACCCAUGUA | 40.2 nM | 92.7 nM |  |  |
| CCGGCCAAUUAGAAAUUAAUUGGCCGGAAACGAGGACCGGUACGGCCGCCACUCGUGGCGGGAGAAACAUGAGGAUCACCCAUGU | 40 nM | 26 nM |  |  |
| UAGUUGUAGUCGGCCGCCACUGUGAGCAUGGUUAACAUGAGGAUCACCCAUGUCCCGUACUAUAACAGGACCGGGACGUAGUUGC |  |  | 48.1 nM | 22.9 nM |
| AACAUGAGGAUCACCCAUGUCCCAUGUGAACGAGGACCGGUACGGCCGCCACUCGAAUGAGGCGGCACAUGAGGAUCACCCACAU |  |  | 131 nM | 196 nM |
| AAUACCGGUCCUCGAGGGUGAUCCUCAUGACGAGGACCGGUACGGCCGCCACUCGAUAACAUGAGGAUCACCCAUGUAAUCGAGU | 59 nM | 56.4 nM |  |  |
| CACAUUUUUAGAAGGGCGGUUUCACUCCUGCGAGGACCGGUACGGCCGCCACUCGACAUGAGGAUCACCCAUGUGGAGAAGUUAG | 20.5 nM | 110 nM |  |  |
| CCAUCUACAUCGGCCGCCACUGAACCAAGGAGACAUGAGGAUCACCCAUGUAUGGGAAACCAUCAUAGGACCGGGAUGAUCUACC |  |  | 113 nM | 122 nM |
| CUAGACUGUGCGGCCGCCACUGGCUCAUCCUGCAUUACAUGAGGAUCACCCAUGUUGCGGCCUCCCAGGACCGGGCAUAGUCUGC |  |  | 329 nM | 105 nM |
| AGGUACGGAAUCCUCAUGUAGUCGUACCAACGAGGACCGGUACGGCCGCCACUCGAAUAAACAUGAGGAUCACCCAUGUAAUAAU |  |  | 34.4 nM | 19.7 nM |
| CAUGGCUGUGCGGCCGCCACUGGCUCAUCCUGCAUUACAUGAGGAUCACCCAUGUUGCGGCCUCCCAGGACCGGGCAUAGCCUGA |  |  | 300 nM | 139 nM |
| GUUGGACUUUCGGCCGCCACUGAGAGAGUCAUGUGAACAUGAGGAUCACCCAUGUAAUAUAUAUACAGGACCGGGAGGGUUGUAA | 13.3 nM | 9.9 nM |  |  |
| GGAGUAGGAAACUAUUCCAAUCCUCGUGAACGAGGACCGGUACGGCCGCCACUCGAUAAAUAAAUACAUGAGGAUCACCCAUGUU | 68.8 nM | 118 nM |  |  |
| UUACACAUCUCGGCCGCCACUGGCUUCAAAAUAAUGUGUACAUGAGGAUCACCCAUGUCCGAGCUCAGGACCGGGAGCAAAGAAG |  |  | 26.7 nM | 27.1 nM |
| UCGUGCAGAGCGGCCGCCACUGUAUUGCGUGCGGAUGACGGAACAUGAGGAUCACCCAUGUUGUUUAGGACCGGGCUUGCCACCA | 12.7 nM | 13.9 nM |  |  |
| UGUGUAAUUGUCUGGUAGAUUUAUUUUUUUCGAGGACCGGUACGGCCGCCACUCGUUAUUUACAUGAGGAUCACCCAUGUUAGCU | 12.9 nM | 12.9 nM |  |  |
| AAACAUGAGGAUCACCCAUGUAUGUUAUUACGAGGACCGGUACGGCCGCCACUCGAUAGAGUAGAAGUAAAUUGUAAUUCAUGUU | 14.3 nM | 15.9 nM |  |  |
| AGCAACAAGUCGGCCGCCACUCAUUUAACAUGAGGAUCACCCAUGUGAAUAACAUGAUUGUAAUAGAGGACCGGGACAGUUGCAU |  |  | 62.5 nM | 31 nM |
| AUUCAUGGAAACAUGACAUACAUAUCCGGUCGAGGACCGGUACGGCCGCCACUCGUUUGGAGGCACAUGAGGAUCACCCAUGUUA |  |  | 23.9 nM | 25.9 nM |
| ACCGAAAGCUCACAUGAGGAUCACCCAUGUCGAGGACCGGUACGGCCGCCACUCGGCAAAUAUAAGGGUGGACGCGUCUCUGCGU | 39 nM | 79.8 nM |  |  |
| GGUUACUCUACGGCCGCCACUGUAAAGUAAAGAUACCUGUACAUGACAUGAGGAUCACCCAUGUACAGGACCGGGUAGUGUAACC |  |  | 545 nM | 232 nM |
| GGUAACUCUACGGCCGCCACUGAACAUGAGGAUCACCCAUGUAAUGUUCAGAUUUUUUUUUUUUACAGGACCGGGUAGUGUUACC |  |  | 178 nM | 118 nM |
| UUAUAAGUACCGGUCCUCAGAUCCUCAUGACGAGGACCGGUACGGCCGCCACUCGAAACAUGAGGAUCACCCAUGUAAUAACACU | 23.1 nM | 19.9 nM |  |  |
| ACGUUUUAGUCGGCCGCCACUGUUUUCAUGUUCAACAUGAGGAUCACCCAUGUACCUUUUUUUAUCAGGACCGGGACGUAAUAGA |  |  | 68.5 nM | 27.4 nM |
| AACGAGUGGCGGCCAUUGGGUGAUCCUCUACGAGGACCGGUACGGCCGCCACUCGAUAACAUGAGGAUCACCCAUGUGCCGAUAA | 124 nM | 133 nM |  |  |

| Sequence | apparent Kd [1] | apparent Kd [2] | apparent Kd [3] | apparent Kd [4] |
| --- | --- | --- | --- | --- |
| GGCACAUAGUCGGCCGCCACUAGAAUAAGAUGGAAUAACAUGAGGAUCACCCAUGUAAAAGGGACUAGGACCGGGACUAUGUGCC | 13.7 nM | 11.9 nM |  |  |
| GAUUUAACAAAAGUUAGAUCAGUGGGUGAACGAGGACCGGUACGGCCGCCACUCGGACAUGAGGAUCACCCAUGUCCAUGUGAAA | 17.8 nM | 43.1 nM |  |  |
| UAAACUACACAUGAGGAUCACCCAUGUGGCCGAGGACCGGUACGGCCGCCACUCGUGUGUUAAUAAAAGAACUGCAAGGUUCUUC |  |  | 174 nM | 73.1 nM |
| CUCAUCCACGCGGCCGCCACUAUAUUGUGGUGUGAAUGUGACGUAUUACAUGAGGAUCACCCAUGUAGGACCGGGCGUGGAUGAG | 75.4 nM | 168 nM |  |  |
| AACAUGAGGAUCACCCAUGUCCCAUGUGAACGAGGACCGGUACGGCCGCCACUCGACCGAGGCGGCACAUGAGGAUCACCCACAU |  |  | 234 nM | 608 nM |
| AGGUACAGCAGGUGAUUCUGGCUGUACCAACGAGGACCGGUACGGCCGCCACUCGAAUAAACAUGAGGAUCACCCAUGUACAAAU |  |  | 24.6 nM | 21.6 nM |
| UUCUUUAAGUCGGCCGCCACUGAAACAUGAGGAUCACCCAUGUAAAUUUGGGAGUAGUUAUAUUACAGGACCGGGACUAUAGUAA | 41.5 nM | 83 nM |  |  |
| AGUUCCAGGUCGGCCGCCACUGGCGUGGCCGGUCCUCGGACUUACAUGAGGAUCACCCAUGUGAACAGGACCGGGACCGCAUGGG | 36.9 nM | 28.7 nM |  |  |
| CGUAUUGGAAACAGUACGAGUGAUCCGGUCCGAGGACCGGUACGGCCGCCACUCGAAAUUAAUAAACAUGAGGAUCACCCAUGUA | 17.8 nM | 26.8 nM |  |  |
| AAAAUAAAAUAAAAGGUGGAAAUAAGGCGGCGAGGACCGGUACGGCCGCCACUCGCGUACAUGAGGAUCACCCAUGUCUGAAAAU |  |  | 22.4 nM | 27.4 nM |
| ACAUGAGGAUCACCCAUGUGUGUAAAUCCUCGAGGACCGGUACGGCCGCCACUCGAUUGAGUGUAAGUUGAAUGUAACAUUCAAC |  |  | 96.2 nM | 30.1 nM |
| ACGGAUCGGAAACGAUCCGCGGCGCGGGUGCGAGGACCGGUACGGCCGCCACUCGGGUAACAUGAGGAUCACCCAUGUCCGAUUU | 101 nM | 304 nM |  |  |
| UUCGUUGGCGAUCUGGGUUUACCAGAUCGGCGAGGACCGGUACGGCCGCCACUCGUGUUUUCUUUACAUGAGGAUCACCCAUGUU |  |  | 19.2 nM | 15.2 nM |
| AGCCACUCGAGUGAUCCUCACGAGUGGCUACGAGGACCGGUACGGCCGCCACUCGAAUUAACAUGAGGAUCACCCAUGUAAUCUA |  |  | 81 nM | 53.8 nM |
| GGGACAUGAGGAUCACCCAUGUACCGGUCCCGAGGACCGGUACGGCCGCCACUCGAUGACCUCAUAGUCUGCCUGAGCAGCAGAC |  |  | 41.3 nM | 119 nM |
| GGUGUAAUUGACUCUUUGUUUUAUUUGUAACGAGGACCGGUACGGCCGCCACUCGAUAUUCACAUGAGGAUCACCCAUGUUAGCU | 20.1 nM | 20.4 nM |  |  |
| GCUACAUGAGGAUCACCCAUGUAUGCGAGCCGAGGACCGGUACGGCCGCCACUCGCUUAACAUGAGGAUCACCCAUGUUGCUCGG |  |  | 40.9 nM | 43.6 nM |
| GGAGUAGGAAACUAUUCCAAUCCUCGUGAACGAGGACCGGUACGGCCGCCACUCGAUAAAUAAAUACAUGAGGAUCACCCAUGUA | 24.4 nM | 50.2 nM |  |  |
| AGCACGGUGAUGGUAGCCGGACGAUAAGUACGAGGACCGGUACGGCCGCCACUCGAAGUCCUACGACAUGAGGAUCACCCAUGUA |  |  | 33.2 nM | 37.9 nM |
| ACGUGGAAAAUUUGUGGUGCUGCCUCAGGCCGAGGACCGGUACGGCCGCCACUCGUACAUGAGGAUCACCCAUGUCGAGUCACUG | 25.4 nM | 22.2 nM |  |  |
| GGCACAUAGUCGGCCGCCACUAGUGGGAAAUGGGAGAACAUGAGGAUCACCCAUGUAGCGUAGCCUAGGACCGGGACUAUGUGCC | 160 nM | 156 nM |  |  |
| GCUAGGUCUACGGCCGCCACUAGACAUGGGUAAGACAUGAGGAUCACCCAUGUACUACGAGUGCAUAGGACCGGGUAGACCUAGC |  |  | 326 nM | 53.5 nM |
| GUGUACAUGAGGAUCACCCAUGUCGAGUUACGAGGACCGGUACGGCCGCCACUCGGCGGCUCGACACGGAUAGCGAUGCGUUGCU | 43.6 nM | 110 nM |  |  |
| ACAUGAGGAUCACCCAUGUCAUGAGGUUCACGAGGACCGGUACGGCCGCCACUCGACAUGAGGGUCACCCAUGUGAGGAACACCC |  |  | 305 nM | 97 nM |
| AAGCGGGCGACGGCCGCCACUUGCCUGUAAUUAGAGAAGGCACAUGAGGAUCACCCAUGUCCCGCAAGGACCGGGUUGCCUCACU |  |  | 417 nM | 84.5 nM |
| GUGCCGCAUUCACAUGAGGAUCACCCAUGUCGAGGACCGGUACGGCCGCCACUCGACGUGCUUACAGGUCCUUUAAGGCCCAAUA | 92.8 nM | 43.8 nM |  |  |
